# Assay results as given in ChEMBL document CHEMBL4152234, “Aminobenzothiazole derivatives stabilize the thermolabile p53 cancer mutant Y220C and show anticancer activity in p53-Y220C cell lines” (Eur J Med Chem, 2018).
# Calls of active or inactive are those of the source. The calls are words filed in the database; no cut-off is given here.
# Assays:
# [1] = tested on: Cellular tumor antigen p53 (Homo sapiens), P04637 [Y220C]; assay: Activation of p53 Y220C mutant in human NUGC3 cells assessed as change in APAF1 mRNA level at 60 uM after 18 hrs by RT-PCR method relative to control; format: cell-based
# Method in brief: (§1)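 p53 signalling qPCR array covering 84 genes. Cells were exposed for 18 h, with 0.5% DMSO in both compound and control samples. Total RNA was extracted and purified. Fold-changes were calculated by ΔΔCt using β2-microglobulin (B2M) as the housekeeping gene. Two independent biological replicates were run per cell line.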
# [2] = tested on: Cellular tumor antigen p53 (Homo sapiens), P04637 [Y220C]; assay: Activation of p53 Y220C mutant in human NUGC3 cells assessed as change in CDKN1A mRNA level at 60 uM after 18 hrs by RT-PCR method relative to control; format: cell-based; method in brief: as §1
# [3] = tested on: Cellular tumor antigen p53 (Homo sapiens), P04637 [Y220C]; assay: Activation of p53 Y220C mutant in human NUGC3 cells assessed as change in E2F1 mRNA level at 60 uM after 18 hrs by RT-PCR method relative to control; format: cell-based; method in brief: as §1
# [4] = tested on: Cellular tumor antigen p53 (Homo sapiens), P04637 [Y220C]; assay: Activation of p53 Y220C mutant in human NUGC3 cells assessed as change in SESN2 mRNA level at 60 uM after 18 hrs by RT-PCR method relative to control; format: cell-based
# Method in brief: (§2)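 p53 signalling qPCR array covering 84 p53 pathway genes. Cells were exposed for 18 h, and compound and control wells both held 0.5% DMSO. Total RNA was extracted and purified. Fold-changes were calculated by the ΔΔCt method against the untreated sample, with β2-microglobulin (B2M) as the housekeeping gene. Each cell line was run in two independent biological replicates.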
# [5] = tested on: Cellular tumor antigen p53 (Homo sapiens), P04637 [Y220C]; assay: Activation of p53 Y220C mutant in human NUGC3 cells assessed as change in BCL2A1 mRNA level at 60 uM after 18 hrs by RT-PCR method relative to control; format: cell-based; method in brief: as §1
# [6] = tested on: Cellular tumor antigen p53 (Homo sapiens), P04637 [Y220C]; assay: Activation of p53 Y220C mutant in human NUGC3 cells assessed as change in CCNB1 mRNA level at 60 uM after 18 hrs by RT-PCR method relative to control; format: cell-based; method in brief: as §1
# [7] = tested on: Cellular tumor antigen p53 (Homo sapiens), P04637 [Y220C]; assay: Activation of p53 Y220C mutant in human NUGC3 cells assessed as change in PRC1 mRNA level at 60 uM after 18 hrs by RT-PCR method relative to control; format: cell-based; method in brief: as §2
# [8] = tested on: Cellular tumor antigen p53 (Homo sapiens), P04637 [Y220C]; assay: Activation of p53 Y220C mutant in human NUGC3 cells assessed as change in IL6 mRNA level at 60 uM after 18 hrs by RT-PCR method relative to control; format: cell-based; method in brief: as §2
# [9] = tested on: Cellular tumor antigen p53 (Homo sapiens), P04637 [Y220C]; assay: Activation of p53 Y220C mutant in human NUGC3 cells assessed as change in XRCC5 mRNA level at 60 uM after 18 hrs by RT-PCR method relative to control; format: cell-based; method in brief: as §2
# [10] = molecular target: T1, Cellular tumor antigen p53 (Homo sapiens, UniProt P04637); assay: Activation of p53 in human NUGC4 cells assessed as change in BBC3 mRNA level at 60 uM after 18 hrs by RT-PCR method relative to control; format: cell-based; conditions: read-out: FC; method in brief: as §2
# [11] = molecular target: T1, Cellular tumor antigen p53; assay: Activation of p53 in human NUGC4 cells assessed as change in BRCA1 mRNA level at 60 uM after 18 hrs by RT-PCR method relative to control; format: cell-based; conditions: read-out: FC
# Method in brief: (§3)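 p53 signaling qPCR array of 84 p53-pathway genes. Cells were treated in 6-well plates for 18 h with 0.5% DMSO in compound and control samples. Total RNA was extracted and fold-changes were obtained by the ΔΔCt method against untreated control, with β2-microglobulin (B2M) as housekeeping gene. Two independent biological replicates per cell line.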
# [12] = molecular target: T1, Cellular tumor antigen p53; assay: Activation of p53 in human NUGC4 cells assessed as change in BAX mRNA level at 60 uM after 18 hrs by RT-PCR method relative to control; format: cell-based; conditions: read-out: FC; method in brief: as §2
# [13] = molecular target: T1, Cellular tumor antigen p53; assay: Activation of p53 in human NUGC4 cells assessed as change in EI24 mRNA level at 60 uM after 18 hrs by RT-PCR method relative to control; format: cell-based; conditions: read-out: FC; method in brief: as §3
# [14] = molecular target: T1, Cellular tumor antigen p53; assay: Activation of p53 in human NUGC4 cells assessed as change in ESR1 mRNA level at 60 uM after 18 hrs by RT-PCR method relative to control; format: cell-based; conditions: read-out: FC; method in brief: as §3
# [15] = molecular target: T1, Cellular tumor antigen p53; assay: Activation of p53 in human NUGC4 cells assessed as change in RPRM mRNA level at 60 uM after 18 hrs by RT-PCR method relative to control; format: cell-based; conditions: read-out: FC
# [16] = molecular target: T1, Cellular tumor antigen p53; assay: Activation of p53 in human NUGC4 cells assessed as change in SESN2 mRNA level at 60 uM after 18 hrs by RT-PCR method relative to control; format: cell-based; conditions: read-out: FC
# [17] = molecular target: T1, Cellular tumor antigen p53; assay: Activation of p53 in human NUGC4 cells assessed as change in GADD45A mRNA level at 60 uM after 18 hrs by RT-PCR method relative to control; format: cell-based; conditions: read-out: FC; method in brief: as §3
# [18] = molecular target: T1, Cellular tumor antigen p53; assay: Activation of p53 in human NUGC4 cells assessed as change in MDM4 mRNA level at 60 uM after 18 hrs by RT-PCR method relative to control; format: cell-based; conditions: read-out: FC; method in brief: as §3
# [19] = molecular target: T1, Cellular tumor antigen p53; assay: Activation of p53 in human NUGC4 cells assessed as change in TP53BP2 mRNA level at 60 uM after 18 hrs by RT-PCR method relative to control; format: cell-based; conditions: read-out: FC
# [20] = molecular target: T1, Cellular tumor antigen p53; assay: Activation of p53 in human NUGC4 cells assessed as change in BCL2 mRNA level at 60 uM after 18 hrs by RT-PCR method relative to control; format: cell-based; conditions: read-out: FC; method in brief: as §2
# [21] = molecular target: T1, Cellular tumor antigen p53; assay: Activation of p53 in human NUGC4 cells assessed as change in IGF1R mRNA level at 60 uM after 18 hrs by RT-PCR method relative to control; format: cell-based; conditions: read-out: FC; method in brief: as §3
# [22] = molecular target: T1, Cellular tumor antigen p53; assay: Activation of p53 in human NUGC4 cells assessed as change in TP63 mRNA level at 60 uM after 18 hrs by RT-PCR method relative to control; format: cell-based; conditions: read-out: FC
# [23] = molecular target: T1, Cellular tumor antigen p53; assay: Activation of p53 in human NUGC4 cells assessed as change in TRAF2 mRNA level at 60 uM after 18 hrs by RT-PCR method relative to control; format: cell-based; conditions: read-out: FC
# [24] = molecular target: T1, Cellular tumor antigen p53; assay: Activation of p53 in human NUGC4 cells assessed as change in BAI1 mRNA level at 60 uM after 18 hrs by RT-PCR method relative to control; format: cell-based; conditions: read-out: FC; method in brief: as §2
# [25] = molecular target: T1, Cellular tumor antigen p53; assay: Activation of p53 in human NUGC4 cells assessed as change in PRC1 mRNA level at 60 uM after 18 hrs by RT-PCR method relative to control; format: cell-based; conditions: read-out: FC
# [26] = molecular target: T1, Cellular tumor antigen p53; assay: Activation of p53 in human NUGC4 cells assessed as change in BRCA2 mRNA level at 60 uM after 18 hrs by RT-PCR method relative to control; format: cell-based; conditions: read-out: FC; method in brief: as §3
# [27] = molecular target: T1, Cellular tumor antigen p53; assay: Activation of p53 in human NUGC4 cells assessed as change in XRCC5 mRNA level at 60 uM after 18 hrs by RT-PCR method relative to control; format: cell-based; conditions: read-out: FC
# Huh-7 = assay: Upregulation of BBC3 mRNA level in p53 Y220C mutant knockout human HuH7 cells at 30 uM after 18 hrs by RT-PCR method; format: functional, cell-based
# SW1088 = assay: Antiproliferative activity against human SW1088 cells harboring p53 R273C mutant assessed as cell viability at <40 uM after 72 hrs by CellTiter-Glo assay relative to control
smiles,measurement,setting,value
CCNC(=O)c1c(O)c(I)c(-n2cccc2)c2sc(N(CC)CC)nc12,fold change (FC),[1],1.2
same,fold change (FC),[2],3.1
same,fold change (FC),[3],1
same,fold change (FC),[4],0.7
same,fold change (FC),[5],3.9
same,fold change (FC),[6],1.1
same,fold change (FC),[7],1.1
same,fold change (FC),[8],6.4
same,fold change (FC),[9],1.4
same,fold induction at 60 µM,[10],1.3
same,fold induction at 60 µM,[11],0.7
same,fold induction at 60 µM,[12],0.8
same,fold induction at 60 µM,[13],0.8
same,fold induction at 60 µM,[14],8.1
same,fold induction at 60 µM,[15],7.9
same,fold induction at 60 µM,[16],1.3
same,fold induction at 60 µM,[17],1.7
same,fold induction at 60 µM,[18],0.9
same,fold induction at 60 µM,[19],0.9
same,fold induction at 60 µM,[20],1.2
same,fold induction at 60 µM,[21],0.8
same,fold induction at 60 µM,[22],0.5
same,fold induction at 60 µM,[23],0.8
same,fold induction at 60 µM,[24],2.9
same,fold induction at 60 µM,[25],0.8
same,fold induction at 60 µM,[26],0.6
same,fold induction at 60 µM,[27],0.8
same,Activity,Huh-7,inactive
same,Activity,SW1088,>80%
